Converted amounts (≈) assume the structure as drawn. The source made the active and inactive calls. The calls are words filed in the database; no cut-off is given here.
Key:
[1] = Lipophilicity, log D of the compound at pH 7.5; format: physicochemical; settings: buffer
[2] = Kinetic solubility of the compound at pH 6.5; format: physicochemical; settings: buffer, read-out: Kinetic_solubility
[3] = molecular target: T1, Histone-lysine N-methyltransferase SMYD3 (Homo sapiens) (UniProt Q9H7B4); settings: dose 120.0 µM
T1 sequence (whole entry): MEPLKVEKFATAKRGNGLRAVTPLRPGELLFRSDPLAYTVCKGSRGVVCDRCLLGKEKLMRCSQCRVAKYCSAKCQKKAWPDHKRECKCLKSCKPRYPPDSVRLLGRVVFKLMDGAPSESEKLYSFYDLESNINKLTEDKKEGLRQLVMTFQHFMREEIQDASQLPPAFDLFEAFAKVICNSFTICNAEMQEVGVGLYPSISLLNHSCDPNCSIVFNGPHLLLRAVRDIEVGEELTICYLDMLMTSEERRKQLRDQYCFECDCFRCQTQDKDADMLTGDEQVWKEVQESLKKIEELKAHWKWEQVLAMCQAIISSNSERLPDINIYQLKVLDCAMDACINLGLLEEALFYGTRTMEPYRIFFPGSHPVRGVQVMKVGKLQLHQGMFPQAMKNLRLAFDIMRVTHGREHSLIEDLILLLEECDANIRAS

[4] = molecular target: T2, Histone-lysine N-methyltransferase SMYD3 (Homo sapiens, UniProt Q9H7B4); test: Binding affinity to recombinant human SMYD3 expressed in Escherichia coli assessed as catalytic inhibition using DYDNPIFEKFGKGGTYPRRYHVSYHGK-Biotin as substrate by scintillation proximity assay
T2 sequence (Q9H7B4 whole entry): T1 sequence (whole entry)

[5] = Dissociation constant, pKa of compound; format: physicochemical
[6] = molecular target: N-lysine methyltransferase SMYD2 (Homo sapiens) (UniProt Q9NRG4); test: Binding affinity to recombinant human SMYD2 expressed in Sf9 insect cells assessed as change in melting temperature at 120 uM by SYPRO Orange staining based thermal shift assay
N-lysine methyltransferase SMYD2 (Homo sapiens), sequence (Q9NRG4 whole entry, the tested form may be a part): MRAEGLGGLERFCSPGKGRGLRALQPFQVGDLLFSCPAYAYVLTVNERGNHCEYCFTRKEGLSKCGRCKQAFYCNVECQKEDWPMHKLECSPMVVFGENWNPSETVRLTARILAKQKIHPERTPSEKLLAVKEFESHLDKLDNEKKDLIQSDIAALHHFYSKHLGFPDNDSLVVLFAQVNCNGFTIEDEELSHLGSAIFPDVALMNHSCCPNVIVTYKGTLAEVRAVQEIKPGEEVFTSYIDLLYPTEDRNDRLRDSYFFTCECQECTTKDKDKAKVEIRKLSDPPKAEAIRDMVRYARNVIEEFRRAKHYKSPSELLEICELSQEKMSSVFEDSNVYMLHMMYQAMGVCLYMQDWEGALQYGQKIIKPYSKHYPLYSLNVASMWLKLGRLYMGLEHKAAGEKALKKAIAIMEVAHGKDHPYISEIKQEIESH
Outline: (§1)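 SMYD1 (aa 2–490) or SMYD2 (aa 2–433), His-tagged from Sf9, Ni-NTA then gel filtration; melt at 1.4 µM protein, 8x SYPRO Orange in 20 mM Tris pH 8.0, 100 mM NaCl, 8.5% glycerol, 1.0 mM DTT; scan 25–80 °C at 0.1 °C/s; 4% DMSO control.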

[7] = molecular target: T3, Histone-lysine N-methyltransferase SMYD1 (Homo sapiens) (UniProt Q8NB12); test: Binding affinity to recombinant human SMYD1 expressed in Sf9 insect cells assessed as change in melting temperature at 120 uM by SYPRO Orange staining based thermal shift assay; outline: as §1
T3 sequence (whole entry): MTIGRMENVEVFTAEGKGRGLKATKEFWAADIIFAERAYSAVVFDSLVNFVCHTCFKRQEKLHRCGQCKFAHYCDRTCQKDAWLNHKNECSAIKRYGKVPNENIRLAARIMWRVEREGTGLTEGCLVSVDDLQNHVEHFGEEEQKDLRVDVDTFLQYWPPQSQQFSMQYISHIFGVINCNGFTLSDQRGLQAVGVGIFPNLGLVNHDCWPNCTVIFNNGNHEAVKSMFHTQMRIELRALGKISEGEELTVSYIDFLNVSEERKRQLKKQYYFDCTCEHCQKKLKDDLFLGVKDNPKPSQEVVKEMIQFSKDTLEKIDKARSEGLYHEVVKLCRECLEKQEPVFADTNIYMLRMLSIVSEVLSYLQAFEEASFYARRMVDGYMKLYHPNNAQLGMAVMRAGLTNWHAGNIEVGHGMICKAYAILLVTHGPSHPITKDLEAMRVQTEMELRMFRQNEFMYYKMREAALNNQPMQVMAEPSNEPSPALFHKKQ

[8] = molecular target: T1, Histone-lysine N-methyltransferase SMYD3 (Homo sapiens); test: Binding affinity to recombinant human SMYD3 expressed in Escherichia coli assessed as change in melting temperature at 10 to 200 uM by SYPRO Orange staining based thermal shift assay; settings: dose 10-200 µM
Outline: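 Full-length untagged SMYD3 (aa 1–428, E. coli, His tag removed by TEV) at 1.5–2.0 µM with 5x SYPRO Orange in 20 mM Tris pH 7.0, 150 mM NaCl, 1.0 mM DTT; compound titration 10–200 µM; 4% DMSO control; melting scanned 25–80 °C at 0.1 °C/s; Tm shift read.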

[9] = tested on: Histone-lysine N-methyltransferase SMYD3 (Homo sapiens), Q9H7B4 [UNDEFINED MUTATION]; test: Inhibition of SMYD3 catalytic inactive mutant co-expressed with HA-tagged MAP3K2 transfected in human HeLa cells assessed as reduction of MAP3K2-K260me3 level upto 10 uM incubated for 20 hrs by Western blotting analysis; format: cell-based
Outline: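 After 4 h, compound or DMSO for 20 h. Lysates immunoblotted for MAP3K2-K260me3 (in-house antibody), HA, SMYD3 and MAP3K2 with infrared secondaries. K260me3 signal normalized to HA; three technical replicates, mean ± SEM, nonlinear fit.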

Row | logD [1] | solubility kinetic [2] [µg/mL] | deltaTm [3] [K] | IC50 [4] [nM] | pKa [5] | deltaTm [6] [K] | deltaTm [7] [K] | deltaTm [8] [K] | inhibition [9] | Structure (SMILES)
1 | 1.4 | 318 (≈ 768 µM) |  |  |  |  |  |  |  | C[C@H]1CC(=O)Nc2cc(C(=O)NCCC3CC3)ccc2N1C(=O)N1CCC(N)CC1
2 | 2.4 | 345 (≈ 677 µM) | 3.34 | 5560 |  |  |  |  |  | C[C@H]1CC(=O)Nc2cc(C(=O)NCCC3CC3)ccc2N1C(=O)N(C)C1CCN(CC(F)(F)F)CC1
3 |  |  | 5.15 | 2530 |  |  |  |  |  | C[C@@H]1CC(=O)Nc2cc(C(=O)NCCC3CC3)ccc2N1C(=O)N1CC2CC2C1 (some centres not stated)
4 | 1.4 | > 414 | 8.46 | 54.2 | 8.8 |  |  |  |  | C[C@H]1CC(=O)Nc2cc(C(=O)NCCC3CC3)ccc2N1C(=O)N1CCCNCC1
5 | 1.5 | > 456 | 8.2 | 177 |  |  |  |  |  | CCN1CCC(N(C)C(=O)N2c3ccc(C(=O)NCCC4CC4)cc3NC(=O)C[C@@H]2C)CC1
6 | 2 | 294 (≈ 700 µM) | 6.16 | 763 |  |  |  |  |  | C[C@H]1CC(=O)Nc2cc(C(=O)NCCC3CC3)ccc2N1C(=O)N1CCC(F)(F)C1
7 | 1.7 | > 428 | 7.34 | 459 |  |  |  |  |  | CCN1CCN(C(=O)N2c3ccc(C(=O)NCCC4CC4)cc3NC(=O)C[C@@H]2C)CC1
8 |  |  |  |  |  | 0.2 | 0 | 0 |  | CCCCNC(=O)c1ccc2c(c1)NC(=O)CC(C)N2C(=O)c1cccc(F)c1 (configuration not stated)
9 | 1.4 | 320 (≈ 775 µM) |  |  |  |  |  |  |  | C[C@@H]1CC(=O)Nc2cc(C(=O)NCCC3CC3)ccc2N1C(=O)N1CCC(N)CC1
10 | 1.4 | 374 (≈ 936 µM) | 7.42 | 252 |  |  |  |  |  | C[C@H]1CC(=O)Nc2cc(C(=O)NCCC3CC3)ccc2N1C(=O)N1CCNCC1
11 |  |  |  | 18000 |  | 0 | -0.2 | 0.2 |  | CCCNC(=O)c1ccc2c(c1)NC(=O)CC(C)N2C(=O)c1cccs1 (configuration not stated)
12 | 1.3 | 257 (≈ 602 µM) | 6.1 | 493 |  |  |  |  |  | C[C@H]1CC(=O)Nc2cc(C(=O)NCCC3CC3)ccc2N1C(=O)N(C)C1CCNCC1
13 | 2.1 | 231 (≈ 531 µM) | 5.6 | 2330 |  |  |  |  |  | C[C@H]1CC(=O)Nc2cc(C(=O)NCCC3CC3)ccc2N1C(=O)N1CCC(F)(F)CC1
14 | 1.4 | 294 | 7.56 | 259 |  |  |  |  |  | C[C@H]1CC(=O)Nc2cc(C(=O)NCCC3CC3)ccc2N1C(=O)N1CC[C@H](N)C1.Cl
15 |  |  | 2.4 | 12000 |  | 0 | 0 | 0.7 |  | CCCCNC(=O)c1ccc2c(c1)NC(=O)CC(C)N2C(=O)c1ccccc1F (configuration not stated)
16 |  |  | 3.9 | 2640 |  |  |  |  |  | C[C@H]1CC(=O)Nc2cc(C(=O)N(C)CCC3CC3)ccc2N1C(=O)N1CC2CC2C1 (some centres not stated)
17 | 2.4 | 87.5 (≈ 216 µM) | 4.77 | 1850 |  |  |  |  |  | CC1CC(=O)Nc2cc(C(=O)NCCC3CCC3)ccc2N1C(=O)c1ccccc1 (racemic)
18 |  |  |  | 27000 |  | 0.1 | -0.1 | 0 |  | CCCCCNC(=O)c1ccc2c(c1)NC(=O)CC(C)N2C(=O)C1CCCC1 (configuration not stated)
19 |  |  |  | > 100000 |  |  |  |  | inactive | C[C@@H]1CC(=O)Nc2cc(C(=O)N(C)CCC3CC3)ccc2N1C(=O)N1CC2CC2C1 (some centres not stated)
20 |  |  |  | 24000 |  | 0.2 | -0.2 | 0.2 |  | CCCCCNC(=O)c1ccc2c(c1)NC(=O)CC(C)N2C(=O)c1ccccc1F (configuration not stated)
21 | 1.4 | 330 | 5.91 | 832 |  |  |  |  |  | C[C@H]1CC(=O)Nc2cc(C(=O)NCCC3CC3)ccc2N1C(=O)N1CC[C@@H](N)C1.Cl
22 |  |  |  | 18000 |  | 0.2 | -0.2 | 0.4 |  | CCCCNC(=O)c1ccc2c(c1)NC(=O)CC(C)N2C(=O)CCC1CCCC1 (configuration not stated)
23 | 1.3 | 252 (≈ 609 µM) | 6.77 | 396 |  |  |  |  |  | C[C@H]1CC(=O)Nc2cc(C(=O)NCCC3CC3)ccc2N1C(=O)NC1CCNCC1
24 | 1.5 | 254 (≈ 573 µM) | 5.63 | 1080 |  |  |  |  |  | C[C@H]1CC(=O)Nc2cc(C(=O)NCCC3CC3)ccc2N1C(=O)N1CCN(CCO)CC1
25 | 2.1 | 95.5 (≈ 244 µM) | 3.9 | 1970 |  |  |  |  |  | CC1CC(=O)Nc2cc(C(=O)NCCC3CC3)ccc2N1C(=O)c1ccccc1 (racemic)
26 |  |  |  | 22000 |  | 0.2 | 0.2 | 0.2 |  | CCCCCNC(=O)c1ccc2c(c1)NC(=O)CC(C)N2C(=O)c1ccc(C)cc1 (configuration not stated)
27 | 2.2 | 312 (≈ 631 µM) | 5.63 | 1030 |  |  |  |  |  | C[C@H]1CC(=O)Nc2cc(C(=O)NCCC3CC3)ccc2N1C(=O)N1CCC(NCC(F)(F)F)CC1
28 | 2.2 |  | 5.26 | 1510 |  |  |  |  |  | C[C@H]1CC(=O)Nc2cc(C(=O)NCCC3CC3)ccc2N1C(=O)N1CCN(CC(F)(F)F)CC1
